Columns and labels:
[1] = target: Histamine H2 receptor (Cavia porcellus) (UniProt P47747); experiment: Intrinsic activity (as a measure of agonism) on electrically stimulated papillary muscle of guinea pig; format: functional, tissue-based; conditions: Muscle tissue
Method in brief: (§1)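 Isolated right-ventricular papillary muscle from guinea pig, electrically paced at 1 Hz with 1 ms pulses, in Krebs-Henseleit solution gassed with O2/CO2 95:5 at 32.5 °C. Compounds were tested as hydrohalide salts. Cumulative concentration-response curves of contractile force were run against histamine as the standard agonist. […] relative potency were taken from pD2, with histamine maximum = 1.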

Cavia porcellus [2] = species: Cavia porcellus; experiment: Relative potency with impromidine (100%) in isolated perfused guinea pig heart; format: functional
Method in brief: (§2)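 Langendorff-perfused isolated guinea pig heart. Compounds were given as a bolus injected into the perfusion stream, with impromidine as reference. Net increases in LV dp/dtmax, heart rate and coronary flow were expressed against impromidine = 100% in a control group (n = 6 each). Relative potency was taken from molar ED50 ratios versus impromidine = 100%.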

Cavia porcellus [3] = species: Cavia porcellus; experiment: Increase in coronary flow with maximal inotropic response in isolated perfused guinea pig heart; format: functional; parameters: unit not given beside the values; method in brief: as §2
[4] = target: Histamine H2 receptor (Cavia porcellus) (UniProt P47747); experiment: Agonistic activity relative to histamine on electrically stimulated papillary muscle of guinea pig; format: functional, tissue-based; conditions: Muscle tissue; method in brief: as §1
[5] = target: Histamine H2 receptor (Cavia porcellus) (UniProt P47747); experiment: Potency relative to histamine calculated from mean pD2 value in guinea pig right atrium.; format: functional, tissue-based; conditions: Cardiac atrium
Method in brief: (§3)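 Spontaneously beating isolated guinea pig right atrium with a positive chronotropic read-out. Cumulative concentration-response curves were run against histamine dihydrochloride as the standard. Incubation after each concentration was usually 25 min, adjusted until equilibrium. H2 selectivity was checked with cimetidine (10 µM and 1 µM) and metoprolol (1 µM). Potency relative to histamine = 1 was calculated from mean pD2 values.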

Cavia porcellus [6] = species: Cavia porcellus; experiment: Chronotropic effect assessed from maximal increase in delta LV (dp/dtmax) in isolated perfused guinea pig heart; format: functional; conditions: in the assay text read “Inotropic effect” for “Chronotropic effect”; method in brief: as §2
[7] = target: Histamine H2 receptor (Cavia porcellus) (UniProt P47747); experiment: Histamine H2 receptor agonism relative to histamine on isolated guinea pig right atrium; format: functional, tissue-based; conditions: Cardiac atrium; method in brief: as §3
Histamine H1 receptor = Histamine H1 receptor (Cavia porcellus, UniProt P31389); experiment: Antagonist activity at histamine H1 receptor against histamine in isolated ileum of guinea pig.; format: functional, tissue-based; conditions: read-out: pA2 (converted)
Method in brief: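 Isolated guinea pig ileum contracted by histamine, with histamine dihydrochloride as the standard agonist in cumulative dose-response curves. pA2 was derived. For compounds that depressed the histamine maximum at 10 µM, -log KB was taken at 3 µM antagonist from log(DR-1) = log[ant.] - log KB.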

[8] = target: Histamine H2 receptor (Cavia porcellus) (UniProt P47747); experiment: Histamine H2 receptor agonistic activity (as a measure of agonism) at the isolated right atrium of guinea pig, activity relative to histamine.; format: functional, tissue-based; conditions: Cardiac atrium; method in brief: as §3
Cavia porcellus [9] = species: Cavia porcellus; experiment: Increase in heart rate with maximal inotropic response in isolated perfused guinea pig heart; format: functional; method in brief: as §2

Chain of Histamine H2 receptor (Cavia porcellus) (P47747 whole entry, the tested form may be a part): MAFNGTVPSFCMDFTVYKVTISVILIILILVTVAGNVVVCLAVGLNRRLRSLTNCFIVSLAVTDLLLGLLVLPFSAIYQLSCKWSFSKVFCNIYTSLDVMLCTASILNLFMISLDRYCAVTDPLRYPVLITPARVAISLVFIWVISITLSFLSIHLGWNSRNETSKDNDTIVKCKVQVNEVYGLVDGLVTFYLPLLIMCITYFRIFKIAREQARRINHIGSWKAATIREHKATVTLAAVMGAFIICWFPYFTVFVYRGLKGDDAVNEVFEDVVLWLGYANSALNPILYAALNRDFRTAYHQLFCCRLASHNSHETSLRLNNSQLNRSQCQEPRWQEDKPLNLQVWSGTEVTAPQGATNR
Chain of Histamine H1 receptor (P31389 whole entry): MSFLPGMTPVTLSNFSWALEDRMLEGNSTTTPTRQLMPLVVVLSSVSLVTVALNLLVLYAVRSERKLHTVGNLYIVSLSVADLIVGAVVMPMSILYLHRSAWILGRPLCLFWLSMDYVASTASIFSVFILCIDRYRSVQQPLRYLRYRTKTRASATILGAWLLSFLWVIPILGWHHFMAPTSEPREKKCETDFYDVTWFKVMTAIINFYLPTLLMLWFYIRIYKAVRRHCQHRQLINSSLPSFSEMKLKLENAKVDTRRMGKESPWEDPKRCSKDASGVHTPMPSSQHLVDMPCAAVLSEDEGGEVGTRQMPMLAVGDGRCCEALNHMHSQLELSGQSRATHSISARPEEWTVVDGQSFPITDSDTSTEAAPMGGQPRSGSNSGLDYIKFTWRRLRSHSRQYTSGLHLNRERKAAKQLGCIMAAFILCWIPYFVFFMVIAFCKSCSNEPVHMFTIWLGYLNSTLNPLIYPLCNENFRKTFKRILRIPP

- Intrinsic activity [1]: 0.7
- pD2 [4]: 7.37
- Relative potency [5]: 24.5
- pD2 [7]: 7.39
- Kb (Histamine H1 receptor): 97.7 nM
- Intrinsic activity [8]: 1
SMILES: N=C(NCCCc1c[nH]cn1)NCCC(c1ccccc1)c1ccccn1 (stereo not given)
- Relative potency (Cavia porcellus [2]): 63
- Delta coronary flow (Cavia porcellus [3]): 121
- Delta LV (Cavia porcellus [6]): 76
- Delta heart rate (Cavia porcellus [9]): 70
